Assay results: PMC11164094 (International Journal of Nanomedicine, 2024)
Converted amounts (≈) assume the structure as drawn.

Assays:
HUA mice = test: In vivo anti-hyperuricemia study; parameters: species or system KM mice; conditions: for serum UA level vs HUA group: gavage once daily, 5 mg/kg FEB, 10 mg/kg OBB, 1, 2, 4 mg/kg OBB-HP-β-CD SDDS
How it was run: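 KM mice (male, 20 ± 2 g, 4 weeks, SPF) were acclimatised ≥7 days at 24 ± 1°C, n = 10/group. Hyperuricemia was induced daily for 10 days with PO 300 mg/kg i.p. plus HX 300 mg/kg oral. Test compound was gavaged 1 h post-challenge, once daily for 7 days. Kidneys were taken 1 h after the last dose, fixed 24 h in 4% PFA, paraffin-embedded, sectioned at 4 μm, H&E-stained and blind-scored at 200× (n = 3).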

[1] = Solubility test of OBB in different dissolution media and excipient solutions; assay type: physicochemical; conditions: for Solubility: 25°C, shaken 24 h
How it was run: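 Excess test compound was added to each medium, with solid excipients made up as 25 mg/mL aqueous solutions. Samples were shaken at 90 rpm and 25°C for 24 h to reach equilibrium. They were then centrifuged (9000 ×g, 20 min), and the supernatant was filtered (0.22 µm), diluted and quantified by HPLC. HPLC used a C18 column with methanol-water 70:30 and 0.1% formic acid, isocratic at 1.0 mL/min, 30°C.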

[2] = Pharmacokinetic study in rats; assay type: in vivo; conditions: male, Sprague Dawley, rat, blood, oral, 50 mg/kg
How it was run: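 Male Sprague Dawley rats (200–240 g) were fasted overnight with free water and dosed in groups of 6. Dose was 50 mg/kg test compound, given p.o. as raw material or as HP-β-CD supersaturated formulation, or i.v. as formulation. Heparinized orbital blood was drawn at 0.083–24 h. Acetonitrile protein precipitation with piperine internal standard; centrifuged 2000 ×g, 10 min; residue redissolved in methanol, filtered; HPLC.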

[3] = Appearance and solubility of prepared samples in water; assay type: physicochemical
[4] = previous study; cited from earlier work
[5] = previous study; cited from earlier work; remark: listed apart in the source

SMILES | renal histopathological damage (H&E) vs HUA group (HUA mice) | serum UA level vs HUA group (HUA mice) | solubility at 24 h ([1]; artificial gastric fluid) | Solubility ([1]; artificial intestinal fluid) | Solubility ([1]; water) | bioavailability [2] | appearance after addition of water and sufficient stirring [3] | anti-hyperuricemic activity [4] | safety profile [5]
Cc1nc(-c2ccc(OCC(C)C)c(C#N)c2)sc1C(=O)O [FEB, febuxostat, reference compound] | effectively ameliorated | significantly decreased | – | – | – | – | – | – | –
COc1ccc2cc3n(c(=O)c2c1OC)CCc1cc2c(cc1-3)OCO2 [OBB, Oxyberberine] | effectively ameliorated | significantly decreased | ~0.32 µg/mL (≈ 0.911 µM) | completely insoluble | completely insoluble | 1.55% | remained cloudy | comparable to the first-line agent febuxostat | favorable safety profile
